Source: ChEMBL document CHEMBL3875170, “2-Methyl-4/5-nitroimidazole derivatives potentiated against sexually transmitted Trichomonas: Design, synthesis, biology and 3D-QSAR study” (Eur J Med Chem, 2016)
In brackets after ≈: the same amount, converted by molar mass.

How the values were obtained:
[1] = Selectivity index, ratio of IC50 for human HeLa cells to MIC for metronidazole resistant Trichomonas vaginalis ATCC 50143; type: toxicity, cell-based; settings: read-out: Selectivity Index
Method in brief: (§1)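 SI is HeLa IC50 divided by parasite MIC. HeLa cells seeded at 2 × 10⁴/well in triplicate in DMEM with 10% FCS, 24 h at 37 °C in 5% CO2. Medium then replaced with compound dilutions (0.05% DMSO controls) for 24 h. Viability by MTT read at OD540; IC50 is the concentration killing 50% of cells. MIC from 48 h trypan blue parasite killing in TYM.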

[2] = system: Trichomonas vaginalis; experiment: Antiparasitic activity against metronidazole sensitive Trichomonas vaginalis ATCC 33592 after 48 hrs by trypan blue exclusion assay; type: functional; settings: ATCC 33592, 48 h
[3] = system: Trichomonas vaginalis; experiment: Antiparasitic activity against metronidazole resistant Trichomonas vaginalis ATCC 50143 after 48 hrs by trypan blue exclusion assay; type: functional; settings: ATCC 50143, 48 h
Method in brief: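 T. vaginalis trophozoites ([…]), log phase, grown in TYM with 10% FCS, vitamin mix and penicillin/streptomycin at 37 °C. Test agents from DMSO stocks serially diluted in TYM; DMSO/TYM vehicle controls. Anaerobic incubation at 37 °C with microscopic viability checks from 3 to 48 h by trypan blue exclusion. MIC is the lowest concentration killing all cells by 48 h. Repeated three times.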

[4] = Cytotoxicity against human HeLa cells after 24 hrs by MTT assay; type: toxicity, cell-based
Method in brief: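 HeLa cells seeded at 2 × 10⁴ per well in DMEM with 10% FCS, in triplicate, and held 24 h at 37 °C in 5% CO₂. Exposed to compound dilutions for 24 h; controls received 0.05% DMSO. MTT in PBS pH 7.4 added, formazan dissolved in DMSO, OD540 read. IC50 taken as the concentration killing 50% of cells.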

[5] = Selectivity index, ratio of IC50 for human HeLa cells to MIC for metronidazole sensitive Trichomonas vaginalis ATCC 33592; type: toxicity, cell-based; settings: read-out: Selectivity Index; method in brief: as §1
[6] = system: Trichomonas vaginalis; experiment: Potency index, ratio of metronidazole MIC to compound MIC for metronidazole resistant Trichomonas vaginalis ATCC 50143; type: functional

## CCN(C)C(=S)SCC(O)Cn1c([N+](=O)[O-])cnc1C (stereo not given)
[1]
  selectivity ratio: 10
[2]
  MIC: 24.6 µM (≈ 7.82 µg/mL)
[3]
  MIC: 393 µM (≈ 125 µg/mL)
[4]
  IC50 at 24 h: 4.15 mM
[5]
  selectivity ratio: 169

## CCN1CCN(CC(O)Cn2cc([N+](=O)[O-])nc2C)CC1 (racemic)
[2]
  MIC: 337 µM (≈ 100 µg/mL)
[4]
  IC50 at 24 h: > 5 mM
[5]
  selectivity ratio: > 14

## Cc1ncc([N+](=O)[O-])n1CC(O)CN1CCCCC1C (racemic)
[1]
  selectivity ratio: > 11
[2]
  MIC: 55.4 µM (≈ 15.6 µg/mL)
[3]
  MIC: 443 µM (≈ 125 µg/mL)
[4]
  IC50 at 24 h: > 5 mM
[5]
  selectivity ratio: > 90

## COc1ccccc1N1CCN(C(=S)SCC(O)Cn2c([N+](=O)[O-])cnc2C)CC1 (racemic)
[6]
  Ratio: <=12.7
[1]
  selectivity ratio: > 90
[2]
  MIC: 27.7 µM (≈ 12.5 µg/mL)
[3]
  MIC: 55.4 µM (≈ 25 µg/mL)
[4]
  IC50 at 24 h: > 5 mM
[5]
  selectivity ratio: > 185

## COc1ccccc1N1CCN(C(=S)SCC(O)Cn2cc([N+](=O)[O-])nc2C)CC1 (racemic)
[1]
  selectivity ratio: > 4
[2]
  MIC: 222 µM (≈ 100 µg/mL)
[3]
  MIC: 1110 µM (≈ 501 µg/mL)
[4]
  IC50 at 24 h: > 5 mM
[5]
  selectivity ratio: > 22

## Cc1nc([N+](=O)[O-])cn1CC(O)CSC(=S)N1CCN(C(=O)OC(C)(C)C)CC1 (racemic)
[1]
  selectivity ratio: > 9
[2]
  MIC: 28.1 µM (≈ 12.5 µg/mL)
[3]
  MIC: 562 µM (≈ 250 µg/mL)
[4]
  IC50 at 24 h: > 5 mM
[5]
  selectivity ratio: > 178

## CCOC(=O)N1CCN(C(=S)SCC(O)Cn2cc([N+](=O)[O-])nc2C)CC1 (racemic)
[1]
  selectivity ratio: 4
[2]
  MIC: 120 µM (≈ 50.1 µg/mL)
[3]
  MIC: 600 µM (≈ 250 µg/mL)
[4]
  IC50 at 24 h: 2.36 mM
[5]
  selectivity ratio: 19

## Cc1nc([N+](=O)[O-])cn1CC(O)CSC(=S)N1CCN(c2cccc(Cl)c2)CC1 (racemic)
[1]
  selectivity ratio: 3
[2]
  MIC: 54.9 µM (≈ 25.1 µg/mL)
[3]
  MIC: 549 µM (≈ 251 µg/mL)
[4]
  IC50 at 24 h: 1.74 mM
[5]
  selectivity ratio: 31

## Cc1nc([N+](=O)[O-])cn1CC(O)CSC(=S)N1CCCC(C)C1 (racemic)
[1]
  selectivity ratio: 2
[2]
  MIC: 34.9 µM (≈ 12.5 µg/mL)
[3]
  MIC: 1400 µM (≈ 501 µg/mL)
[4]
  IC50 at 24 h: 2.7 mM
[5]
  selectivity ratio: 105

## Cc1nc([N+](=O)[O-])cn1CC(O)CN1CCN(c2cccc(Cl)c2Cl)CC1 (racemic)
[1]
  selectivity ratio: 3
[2]
  MIC: 121 µM (≈ 50 µg/mL)
[3]
  MIC: 1210 µM (≈ 500 µg/mL)
[4]
  IC50 at 24 h: 3.62 mM
[5]
  selectivity ratio: 30

## Cc1ncc([N+](=O)[O-])n1CC(O)CSC(=S)N1CCN(c2ccccn2)CC1 (racemic)
[6]
  Ratio: <=12.7
[1]
  selectivity ratio: 20
[2]
  MIC: 29.6 µM (≈ 12.5 µg/mL)
[3]
  MIC: 148 µM (≈ 62.6 µg/mL)
[4]
  IC50 at 24 h: 2.97 mM
[5]
  selectivity ratio: 100

## Cc1nc([N+](=O)[O-])cn1CC(O)CSC(=S)N1CCN(c2cccc(Cl)c2Cl)CC1 (racemic)
[1]
  selectivity ratio: 2
[2]
  MIC: 25.5 µM (≈ 12.5 µg/mL)
[3]
  MIC: 510 µM (≈ 250 µg/mL)
[4]
  IC50 at 24 h: 0.724 mM
[5]
  selectivity ratio: 30

## CCN1CCN(C(=S)SCC(O)Cn2c([N+](=O)[O-])cnc2C)CC1 (racemic)
[6]
  Ratio: <=12.7
[1]
  selectivity ratio: > 60
[2]
  MIC: 20.9 µM (≈ 7.82 µg/mL)
[3]
  MIC: 83.8 µM (≈ 31.3 µg/mL)
[4]
  IC50 at 24 h: > 5 mM
[5]
  selectivity ratio: > 250

## CCCCN1CCN(C(=S)SCC(O)Cn2cc([N+](=O)[O-])nc2C)CC1 (racemic)
[2]
  MIC: 125 µM (≈ 50.1 µg/mL)
[4]
  IC50 at 24 h: 4.33 mM
[5]
  selectivity ratio: 34

## Cc1nc([N+](=O)[O-])cn1CC(O)CN1CCN(c2ccccn2)CC1 (racemic)
[1]
  selectivity ratio: > 3
[2]
  MIC: 144 µM (≈ 50.1 µg/mL)
[3]
  MIC: 1450 µM (≈ 501 µg/mL)
[4]
  IC50 at 24 h: > 5 mM
[5]
  selectivity ratio: > 34

## Cc1ncc([N+](=O)[O-])n1CC(O)CSC(=S)N1CCN(c2ncccn2)CC1 (racemic)
[6]
  Ratio: 12.3
[1]
  selectivity ratio: 69
[2]
  MIC: 29.6 µM (≈ 12.5 µg/mL)
[3]
  MIC: 29.6 µM (≈ 12.5 µg/mL)
[4]
  IC50 at 24 h: 2.04 mM
[5]
  selectivity ratio: 69

## CCN1CCN(C(=S)SCC(O)Cn2cc([N+](=O)[O-])nc2C)CC1 (racemic)
[1]
  selectivity ratio: > 3
[2]
  MIC: 134 µM (≈ 50.1 µg/mL)
[3]
  MIC: 1340 µM (≈ 501 µg/mL)
[4]
  IC50 at 24 h: > 5 mM
[5]
  selectivity ratio: > 37

## Cc1nc([N+](=O)[O-])cn1CC(O)Cn1cncn1 (racemic)
[1]
  selectivity ratio: > 5
[2]
  MIC: 99.2 µM (≈ 25 µg/mL)
[3]
  MIC: 992 µM (≈ 250 µg/mL)
[4]
  IC50 at 24 h: > 5 mM
[5]
  selectivity ratio: > 50
